Bioassay records (PubChem BioAssay)
Most compounds without a hit are left out; they make up all but 2.9% or so of the library.
CHO-K1 Ca antag: M1 antagonist counterscreen hit in parental CHO-K1 cells; ATP-induced calcium, Fluo-8 fluorescence; inhibition, % at 3 µM; 360,000 compounds, 0.6% hits; AID 602250;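 active = inhibition above a per-plate cutoff, the plate's mean sample inhibition plus 3 SD, cut at about 24% in these data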
CHO parental Ca: counter-screen for OX1R antagonists: effect in parental CHO cells. parental CHO-K1, ATP-induced calcium, Fluo-8 fluorescence. inhibition, % at 5.6 µM. 330,000 compounds, 0.63% hits;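 active = inhibition above that plate's mean sample inhibition plus 3 SD, cut at about 26% in these data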
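Test system: untransfected parental CHO cell line. Compound: one dose, 5.6 µM nominal. Detection: intracellular calcium via Fluo-8 no-wash fluorescent dye. Measure: % inhibition. Benchmarks: ATP-challenged DMSO wells low, unchallenged DMSO wells high.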
OX1R antag-1: antagonists of human orexin 1 receptor (OX1R); 330,000 compounds, 1.8% hits; O43613; OX1R-expressing cells, FRET antagonist read-out; inhibition, % at 6.6 µM; AID 485270; in the data active = inhibition mostly above about 38%, no sharp cut-off; inactive = mostly below about 40%
Target sequence (O43613 whole entry, looked up): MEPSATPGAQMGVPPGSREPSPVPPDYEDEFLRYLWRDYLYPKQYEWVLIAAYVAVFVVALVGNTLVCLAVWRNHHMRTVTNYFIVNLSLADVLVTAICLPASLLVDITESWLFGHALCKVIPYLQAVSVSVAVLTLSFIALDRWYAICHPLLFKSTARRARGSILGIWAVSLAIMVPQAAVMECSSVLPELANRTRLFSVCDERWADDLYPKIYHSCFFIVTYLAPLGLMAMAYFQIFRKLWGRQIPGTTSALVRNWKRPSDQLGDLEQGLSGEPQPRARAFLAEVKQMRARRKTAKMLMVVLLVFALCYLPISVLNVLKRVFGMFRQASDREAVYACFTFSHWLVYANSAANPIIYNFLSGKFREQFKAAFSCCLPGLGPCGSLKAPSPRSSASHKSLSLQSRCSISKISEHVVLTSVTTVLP
OX1R antag-2: blocks the human orexin 1 receptor | O43613 | CHO/OX1R cells, Fluo-8 calcium fluorescence, orexin A | inhibition, % at 5 µM | 330,000 compounds, 0.43% hits | AID 434989;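 active = inhibition above its plate's threshold, mean inhibition of all tested compounds on the plate plus 3 SD, cut at about 37% in these data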
M1 ag parental: nonselective activator or artifact in parental CHO-K1 cells; activation, % at 3 µM; AID 602248; 360,000 compounds, 0.48% hits; Fluo-8 calcium fluorescence; scaled to maximal ATP response, vehicle zero; in the data active = activation above about 15%;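 also: untransfected CHO-K1 host cells lacking M1 receptor as counterscreen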
CHO-K1 Ca PAM: counter-screen for M1 PAMs: effect in parental CHO-K1 cells; 360,000 compounds, 0.02% hits; ATP EC20, Fluo-8 calcium fluorescence; 0% at ATP EC20, 100% at ATP max; activation, % at 3 µM;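 active = activation above the run cutoff, the mean activation of all test compounds plus 3 SD, cut at about 40% in these data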;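 also: peak over basal fluorescence ratio in a 140 s read after ATP addition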
Hits are given with their value; . = inactive; / = no result shown.

SMILES	CHO-K1 Ca antag	CHO parental Ca	OX1R antag-1	OX1R antag-2	M1 ag parental	CHO-K1 Ca PAM
Oc1ccc(-[n+]2c(-c3ccccc3)cc(-c3ccccc3)cc2-c2ccccc2)cc1	.	44	.	.	.	.
Cc1ccc(CC(=O)N2CCN(Cc3ccccc3)CC2)cc1	.	.	.	.	.	.
CC[n+]1c(/C=C/C=C/c2ccc(N(C)C)cc2)sc2ccccc21	34	33	75	.	.	.
Cc1ccc(CNC2=NCCS2)cc1	.	.	.	.	.	.
Cc1ccccc1OCCN=Cc1c(O)n(C)c(=O)n(C)c1=O	.	.	.	.	.	.
C[C@](N)(CCP(=O)(O)O)C(=O)O	25	.	.	.	.	.
O=[N+]([O-])c1cc(F)c(N2CCCCCC2)cc1N1CCNCC1	.	.	.	.	.	.
CC(C)(C)NC(=O)C1CC2CCCCC2CN1 (centres undefined)	.	.	.	.	.	.
CCN(CC)c1ccc(/C=C2\C(=O)NC(=S)N(C)C2=O)o1	.	.	55	.	19	.
S=C(NCCc1ccccc1)N1Cc2cc(Br)ccc2-n2nncc2C1	27	/	/	/	.	.
CN(C)c1cc[n+](CC(O)C[n+]2ccc(N(C)C)cc2)cc1	.	.	.	.	.	.
CNC(=O)Oc1cccc2c1OC(C)(C)O2	.	/	/	/	.	.
CN1CC(C(=O)c2cccs2)C(c2ccc(Cl)cc2)C1 (centres undefined)	.	.	.	.	21	.
CCN1C(=O)/C(=C/c2ccc(N(CC)CC)cc2OC)C(=O)NC1=S	.	.	.	.	.	.
CCN1CCN(c2ccc([N+](=O)[O-])cc2C(=O)OC)CC1	.	.	.	.	.	.
COc1cc(/C=C(/C)[N+](=O)[O-])ccc1OCc1ccccc1Cl	.	54	.	.	.	.
CCN(CC)c1ccc(/C=C2\C(=O)NC(=S)N(c3ccc(OC)cc3OC)C2=O)o1	.	.	.	.	23	.
CCC(=NCCN1CCCCC1)c1c(O)n(C)c(=O)n(C)c1=O	.	.	.	.	.	.
COc1cccc(N2C(=O)/C(=C/c3ccc(C)o3)C(=O)NC2=S)c1	.	.	.	.	.	.
CCC(=NCCc1c[nH]c2ccccc12)c1c(O)n(C)c(=O)n(C)c1=O	24	44	.	.	16	.
S=C(NCCc1ccccc1)N1Cc2ccc(Br)cc2-n2nncc2C1	.	/	/	/	.	.
NC(=O)c1ccsc1NC(=O)COC(=O)Cc1ccccc1	25	.	.	.	.	.
CN1C(=O)C[N+]([O-])=C(c2ccccc2)c2cc(Cl)ccc21	.	/	/	/	.	.
CCN(CC)c1ccc(/C=C/[N+](=O)[O-])cc1	31	51	.	53	60	.
CC(=O)Nc1ccc([As](=O)(O)c2ccc([N+](=O)[O-])cc2)cc1	.	.	67	.	.	.
SMILES	CHO-K1 Ca antag	CHO parental Ca	OX1R antag-1	OX1R antag-2	M1 ag parental	CHO-K1 Ca PAM
CC[C@@]1(O)C(=O)OCc2c1cc1n(c2=O)Cc2cc3ccccc3nc2-1	/	.	.	.	/	/
Fc1ccc(CCNCc2ccc(Br)cc2)cc1	.	.	.	.	.	41
Cc1c(N=Nc2c(O)[nH]c(=S)[nH]c2=O)c(=O)n(-c2ccccc2)n1C	.	.	77	.	.	.
COC(=O)Cn1cc(/C=C2\C(=O)NC(=O)N(c3ccc(OC)cc3)C2=O)c2ccccc21	.	.	.	.	.	.
CCN(CC)c1ccc(C=C2C(=O)N(C)C(=S)N(C)C2=O)o1	.	.	.	.	.	.
COc1ccc(-n2nnnc2C(CCSC)N2CCC(n3c(=O)[nH]c4ccccc43)CC2)cc1 (centres undefined)	.	/	/	/	.	.
COc1ccc(C2=NS(=O)(=O)N(C)C(C(=O)N3CCC4(CC3)OCCO4)=C2)cc1OC	.	.	.	.	.	.
CCN1C[C@]2(CO)CC[C@H](OC)[C@@]34C5C[C@H]6[C@H](OC)C5[C@](O)(C[C@H]6OC)[C@@H](C(OC)C23)[C@@H]14 (some centres undefined)	.	.	.	.	.	.
CCN1CCN(C(=O)Cc2ccccc2OC)CC1	.	.	.	.	.	.
CCC(=NCCOc1ccc(Cl)cc1)c1c(O)n(C)c(=O)n(C)c1=O	.	50	.	54	.	.
CCOc1ccc(-n2c(O)c(N=Nc3c(C)n(C)n(-c4ccccc4)c3=O)c(=O)[nH]c2=O)cc1	.	.	39	.	.	.
O=c1[nH]c(=O)n(C2CCCCC2)c(O)c1/C=C/C=Nc1ccccc1	.	.	.	.	18	.
CCC(C)N1CCN(C(=O)Cc2ccccc2)CC1 (centres undefined)	25	.	.	.	.	.
CCCC(C)CC1(CCO)C(=O)NC(=S)NC1=O (centres undefined)	.	/	/	/	.	.
COC(=O)c1ccc(N2CCN(C)CC2)c([N+](=O)[O-])c1	.	.	44	.	19	.
COc1ccc(C(=O)OCC2CN2c2cccc([N+](=O)[O-])c2)cc1 (centres undefined)	.	/	/	/	.	.
CN(C)C(=O)Oc1ccc([N+](=O)[O-])cc1	.	.	.	.	.	.
O=C(COC(=O)Cc1ccccc1)NC12CC3CC(CC(C3)C1)C2	.	.	.	.	.	.
COc1cc(C=C2C(=O)NC(=O)NC2=O)ccc1OCc1ccc([N+](=O)[O-])cc1	.	/	/	/	.	.
NC(=O)c1cc(N2CC2)c([N+](=O)[O-])cc1[N+](=O)[O-]	.	.	74	.	.	.
CN(N)N=Nc1nc2c([nH]1)c(=O)n(C)c(=O)n2C	.	.	.	.	.	.
CCC1(OC(=O)CN)C(=O)OCc2c1cc1n(c2=O)Cc2cc3ccccc3nc2-1 (centres undefined)	.	.	56	.	.	.
COc1ccc(N2C(=O)/C(=C/c3ccc(N(C)C)o3)C(=O)NC2=S)cc1	.	.	38	.	.	.
Cc1ccc(N=Cc2c(O)n(C)c(=O)n(C)c2=O)cc1	.	.	.	.	.	.
Nc1nonc1C(=O)N/N=C/c1ccc([N+](=O)[O-])o1	.	.	75	.	.	.
SMILES	CHO-K1 Ca antag	CHO parental Ca	OX1R antag-1	OX1R antag-2	M1 ag parental	CHO-K1 Ca PAM
CC[C@@]1(O)C(=O)OCc2c1cc1n(c2=O)Cc2cc3c(NC(=O)CN)cccc3nc2-1	.	.	38	.	.	.
O=C1OCc2cc(N=Nc3c(O)[nH]c(=O)[nH]c3=O)ccc21	.	.	42	.	.	.
COc1ccccc1CC(=O)N1CCN(CCc2ccccc2)CC1	25	.	.	.	.	.
Fc1ccc(CNCCc2ccccc2F)cc1	.	.	.	.	.	.
COc1ccc(N2C(=O)NC(=O)/C(=C\c3cn(C)c4ccccc34)C2=O)cc1	42	.	.	.	32	.
COC(=O)C1=C(c2ccc(OC)c(OC)c2)C[C@@H]2CC[C@H]1N2C(=O)NCc1ccco1	.	.	.	.	.	.
